# SIAE inh = human SIAE inhibitors, primary screen, biochemical, fluorescence polarization, FP-Rh probe, 1536-well HTS. 370,000 tested, 0.69% active. AID 1053197, 2014. inhibition, % at 9.66 µM. SIAE FP-Rh probe binding;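 active = inhibition above a cutoff: mean of compounds within the control limits plus 3 SD of those, cut at about 17% in these data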;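 also: 0% = plate median of compound wells and 100% = probe without SIAE protein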
# PRMT1 inh = PRMT1 methyltransferase inhibitors, primary screen, biochemical, fluorescence polarization; Protein arginine N-methyltransferase 1 (Homo sapiens), Q99873; recombinant PRMT1, activity-based probe fluorescence polarization; 370,000 tested, 1.3% active; AID 652257, 2013; inhibition, % at 2.79 µM;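 active = inhibition above about 21% made by adding two undisclosed values, limit read from the data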
# TCR CD3 inh = inhibitors of human TCR-CD3 interaction, primary screen, biochemical, fluorescence, TAMRA-labeled TCR probe; T-cell receptor (TCR); inhibition, % at 9.4 µM; 360,000 tested, 0.37% active; AID 651800, 2012; in the data active = inhibition above about 19%;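 also: recombinant mutant TCR 2C K166C tagged with TAMRA read by polarization; 0% = receptor in buffer alone and 100% = receptor with positive control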
# HTRA1 inhibitor = HTRA1 serine protease inhibitors, primary screen, biochemical, fluorescence polarization, HTS; Q92743; inhibition, % at 5.96 µM; AID 504803, 2011; 340,000 tested, 0.5% active; recombinant HTRA1, FP-rhodamine activity-based probe; in the data active = inhibition above about 36%;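 also: 0% = enzyme with DMSO and 100% = wells lacking enzyme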
# Target sequence (Q92743 whole entry, looked up): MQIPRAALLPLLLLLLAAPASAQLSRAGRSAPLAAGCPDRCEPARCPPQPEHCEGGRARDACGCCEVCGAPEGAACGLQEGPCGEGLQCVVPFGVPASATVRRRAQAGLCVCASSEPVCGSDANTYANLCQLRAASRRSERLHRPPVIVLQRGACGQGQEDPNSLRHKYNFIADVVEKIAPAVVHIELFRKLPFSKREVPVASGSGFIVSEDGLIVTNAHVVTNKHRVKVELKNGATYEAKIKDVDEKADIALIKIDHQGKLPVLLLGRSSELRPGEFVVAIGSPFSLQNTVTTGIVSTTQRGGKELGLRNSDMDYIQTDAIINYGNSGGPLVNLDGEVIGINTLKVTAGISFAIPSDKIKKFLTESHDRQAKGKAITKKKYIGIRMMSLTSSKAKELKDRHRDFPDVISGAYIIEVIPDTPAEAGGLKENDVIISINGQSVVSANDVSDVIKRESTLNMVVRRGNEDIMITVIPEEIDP
# ABHD4 inh = ABHD4 inhibitors, primary screen, biochemical, fluorescence polarization, mouse. (Lyso)-N-acylphosphatidylethanolamine lipase (Mus musculus), Q8VD66. purified mABHD4, FP-Rh probe fluorescence polarization. inhibition, % at 8.92 µM. 370,000 tested, 0.54% active. AID 720543, 2013;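 active = inhibition exceeding the mean over every tested compound plus 3 SD, cut at about 30% in these data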;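 also: 0% = plate median of compound wells and 100% = S159A mutant with DMSO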
#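 Assay system: Wild-type mouse ABHD4 protein | Medium: HEPES pH 7.0 buffer, 150 mM NaCl, 0.01% Pluronic F-127 | Incubation: Enzyme–compound pre-incubation 45 min, then probe 60 min, both 25 °C | Technique: Fluorescence polarization with parallel and perpendicular emission, 525/598 nm | Evaluation: % inhibition of FP-Rh probe binding versus controls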
# PRMT1 inh conf = PRMT1 methyltransferase inhibitors, confirmation, biochemical, fluorescence polarization, triplicate | shares compounds with PRMT1 inh | AID 687036, 2013 | 3,300 tested, 42% active | recombinant His-PRMT1, activity-based probe fluorescence polarization | inhibition, % at 2.79 µM;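 active = mean inhibition across replicates above the hit cutoff derived for the earlier primary screen, cut at about 22% in these data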
# Active calls of the source: *; . = no result given. Only some compounds are listed: those with a hit (about 2.7% of all), similar ones and a draw of the others.
SMILES,SIAE inh,PRMT1 inh,TCR CD3 inh,HTRA1 inhibitor,ABHD4 inh,PRMT1 inh conf
Cc1ccc(Nc2nc3ccccc3s2)c(C)c1,2,0,4,-20,19,.
CCOC(=O)N1C(=O)C[C@](Sc2ccc(OC)cc2)(C(=O)N2CCCC2)[C@H]1c1ccc(OC)cc1,13,56*,.,.,-2,40*
COc1ccc(S[C@]2(C(=O)N(C)C)CC(=O)N(S(=O)(=O)c3ccc(F)cc3)[C@@H]2c2ccc(OC)cc2)cc1,-6,26*,.,.,-3,27*
COc1cc(OC)c(C2CC(=O)N3CN(c4ccccc4C)CSC3=C2C#N)cc1OC (stereo not given),4,29*,5,.,11,80*
Cc1cc2c(cc1C)-c1nnnn1C(N1CCC(Cc3ccccc3)CC1)C(=O)N2 (stereo not given),-24,2,7,.,-4,.
C=CCNC(=O)c1ccc(Cl)cc1Cl,0,0,-3,7,0,.
Cc1nnc(C)c2c(C)n(-c3ccc(Cl)c(N)c3)c(C)c12,5,-4,1,19,7,.
Cc1cc2cc(C(c3nnnn3Cc3ccco3)N3CCc4ccccc4C3)c(=O)[nH]c2cc1C (stereo not given),-2,69*,6,-13,2,66*
O=C(NCc1ccco1)c1nn2c(C(F)(F)F)cc(-c3cccs3)nc2c1Br,-36,13,-6,-12,-2,.
O=C(NCc1cccs1)[C@@H]1CSC2c3ccccc3C(=O)N21 (stereo not given in full),-13,26*,3,-4,-10,34*
CCN1/C(=C/C=C/C=C/C=C/c2sc3ccccc3[n+]2CC)Sc2ccccc21,-35,53*,-10,7,-22,23*
COc1ccc(/C=C2\SC(=S)N(C(Cc3ccccc3)C(=O)O)C2=O)cc1 (stereo not given),-6,3,1,-40,-11,.
COc1ccc(/C=c2/sc3n(c2=O)C(c2ccccc2OC)C2=C(N=3)c3ccccc3CC2)cc1O (stereo not given),-5,7,4,-40,21,.
CC(C)NC(=O)C1CCN(c2cncnc2)CC1,3,-5,.,.,1,.
CC(=O)c1c(C)oc2ccc(N(C(C)=O)S(=O)(=O)c3cccc([N+](=O)[O-])c3)cc12,-2,2,7,0,11,.
O=C1OC(c2ccccc2)=N/C1=C\C=C\c1ccco1,7,26*,9,3,21,7
Cc1ccc(NC(=O)CSc2ccc(-c3ccccn3)nn2)c(C)c1,-10,4,-5,3,4,.
COc1ccccc1N1CCN(S(=O)(=O)c2ccc3c(c2)n(C)c(=O)c(=O)n3C)CC1,0,-1,.,.,7,.
Cc1nnc(-c2cnn(C)c2N)n1CCCN1CCOCC1,5,-6,2,11,0,.
c1nc(SSc2ncnc3nc[nH]c23)c2[nH]cnc2n1,9,48*,-2,3,10,96*
CCOC(=O)C1=NN(C(=O)c2ccccc2)C(O)(c2ccc(C)cc2)C1 (stereo not given),3,4,-3,32,18,.
c1ccc(-c2cc3c(N4CCCC4)ncnc3s2)cc1,-16,40*,3,-7,11,0
COCCC(=O)NC1CCCc2c1cnn2-c1cccc(C)c1C (stereo not given),2,2,-8,4,2,.
COc1cc(/C=C2/CC/C(=C/c3ccc(O)c(OC)c3)C2=O)ccc1O,0,17,-7,-6,12,.
CC(C)N1CCC1(C)C(=O)Nc1ccc(-n2cccc2)cc1 (stereo not given),0,-3,1,.,3,.
SMILES,SIAE inh,PRMT1 inh,TCR CD3 inh,HTRA1 inhibitor,ABHD4 inh,PRMT1 inh conf
CCOC(=O)N1CCN(C(=O)c2ccc3oc(CCCc4ccccc4)nc3c2)CC1,-1,31*,4,4,-5,-1
CC(=O)NS(=O)(=O)c1ccc(NC(=O)/C=C/c2ccc(C)o2)cc1,8,27*,0,-2,0,77*
CCCC[n+]1c(C)sc2ccc(C)cc21,0,42*,2,-1,-1,18
S=c1[nH]c2ccc(Cl)cc2[nH]1,-1,1,0,-2,5,.
Cc1ccc(-c2nn(-c3cccc(F)c3)cc2CN(Cc2nccn2C)C(C)C)o1,1,41*,4,-28,3,1
CC(C)OC(=O)c1ccc(NCc2cc(O)ccc2O)cc1,11,36*,1,10,21,30*
CC(=O)Nc1sc2c(c1-c1nc3ccccc3s1)CCN(C(C)C)CC2,4,37*,.,.,15,11
O=C1CC(SC(=S)C2CCCC2=O)C(=O)N1 (stereo not given),-2,64*,2,7,25,82*
COc1ccc2sc(SCCCS(=O)(=O)O)[n+](CCCS(=O)(=O)[O-])c2c1,2,58*,-5,0,4,59*
COc1ccc2sc(/C=C/c3ccccc3O)[n+](C)c2c1,-159,36*,-114,.,-98,0
C/C(=N\NC(=O)CSc1nc2ccccc2o1)c1ccc(O)cc1,5,7,12,32,-2,.
CC(=O)c1sc2nc(-c3cccs3)ccc2c1N,-21,73*,5,-9,-14,29*
Cc1cc(Cl)ccc1OCc1n[nH]c(=S)n1C1CCCCC1,-2,26*,-7,-26,-22,2
CC[C@H](NC(=O)[C@@H](Cc1ccccc1)NC(=O)[C@H]1O[C@@H](n2cnc3c(=O)[nH]c(N)nc32)[C@H](O)[C@@H]1O)c1ccccc1,4,5,-3,.,8,.
OCCN1CCN(c2nc(-c3ccccc3O)nc3ccccc23)CC1,-4,-1,-1,-16,4,.
Cc1cc(C)nc(NC(=S)NC(=O)c2ccccc2F)n1,-1,-2,-18,.,6,.
CCOC(=O)c1cc2c(ccn2C)n1CC(=O)N(Cc1ccccc1)c1ccccc1,6,29*,-3,-4,24,6

# Screening data as filed in PubChem BioAssay.
